Data: ChEMBL document CHEMBL4706645, “The discovery of novel small molecule allosteric activators of aldehyde dehydrogenase 2” (Eur J Med Chem, 2021)
Calls of active or inactive are those of the source. The calls are words filed in the database; no cut-off is given here.

Each molecule was assayed against T1, Aldehyde dehydrogenase, mitochondrial (Homo sapiens) (UniProt P05091) (assay: Allosteric activation of recombinant human full-length ALDH2 (18 to 517 residues) expressed in Escherichia coli at 100 uM using acetaldehyde as substrate measured after 3 hrs in presence of NAD+ by […] relative to Alda-1). Settings: not given.
T1 sequence (whole entry): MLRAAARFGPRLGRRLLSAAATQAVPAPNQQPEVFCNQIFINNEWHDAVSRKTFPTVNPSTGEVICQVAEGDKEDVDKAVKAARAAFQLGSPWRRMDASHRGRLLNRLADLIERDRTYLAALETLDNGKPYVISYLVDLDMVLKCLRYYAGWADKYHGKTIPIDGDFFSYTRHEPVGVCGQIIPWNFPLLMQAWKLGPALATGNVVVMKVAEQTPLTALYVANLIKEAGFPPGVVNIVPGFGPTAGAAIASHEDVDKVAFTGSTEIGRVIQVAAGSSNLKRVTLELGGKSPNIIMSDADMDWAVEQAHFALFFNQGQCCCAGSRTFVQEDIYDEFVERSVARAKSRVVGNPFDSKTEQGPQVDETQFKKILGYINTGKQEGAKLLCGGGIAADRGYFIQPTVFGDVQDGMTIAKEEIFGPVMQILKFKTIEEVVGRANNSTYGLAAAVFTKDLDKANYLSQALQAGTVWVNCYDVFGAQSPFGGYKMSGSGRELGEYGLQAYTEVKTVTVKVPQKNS
Outline: (§1)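 Read-out is absorbance at 450 nm, taken at room temperature. Starting concentrations are 5 mg/ml ALDH2, 25 mM acetaldehyde and 1 mM NAD+. Activity is the change in absorbance per minute (SlopeOD450). Maximum fold activation is calculated from ALDH2 activity with compound and corrected by the activity of the Alda-1 reference.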

| Structure (SMILES) | fold change (FC) |
| --- | --- |
| Fc1ccc(NCc2ccc3c(c2)OCO3)cc1 | inactive |
| O=C(O)c1cc(NCc2ccc3c(c2)OCO3)ccc1Cl | inactive |
| COc1ccc(CNc2ccc(N3CCC(F)CC3)c(C(=O)NCC3CC3)c2)cc1F | inactive |
| COc1ccc(CN(C(C)=O)c2ccc(N3CCOCC3)c(C(=O)NCC3(O)CC3)c2)cc1F | inactive |
| COc1ccc(CNc2ccc(N3CCCCC3)c(C(=O)NCC3CC3)c2)cc1F | inactive |
| COc1ccc(CNc2ccc(N3CCC(F)(F)CC3)c(C(=O)NCC3CC3)c2)cc1F | 12% |
| COc1ccc(CN(C(C)=O)c2ccc(N3CCOCC3)c(C(=O)NCC(C)(C)O)c2)cc1F | inactive |
| Clc1ccc(NCc2ccc3c(c2)OCO3)cc1Cl | inactive |

Next, values leading:

| fold change (FC) | Structure (SMILES) |
| --- | --- |
| inactive | COc1ccc(CN(C)c2ccc(N3CCOCC3)c(C(=O)NCC3CC3)c2)cc1F |
| 6% | O=C(CCC(=O)OCC(=O)c1ccccc1Cl)Nc1ccc(Cl)cc1 |
| 9% | O=C(O)c1cc(NCc2ccc(Cl)c(Cl)c2)ccc1N1CCOCC1 |
| inactive | Clc1cc(NCc2ccc3c(c2)OCO3)ccc1N1CCOCC1 |
| 23% | O=C(O)c1cc(NCc2ccc3c(c2)OCO3)ccc1N1CCOCC1 |
| inactive | COc1ccc(C(=O)Nc2ccc(N3CCOCC3)c(C(=O)NCC3CC3)c2)cc1F |
| 3% | COc1ccc(CNc2ccc(-c3ccccc3)c(C(=O)NCC3CC3)c2)cc1F |

Same assay, conditions: filed as activator

| Structure (SMILES) | fold change (FC) [%] |
| --- | --- |
| COc1ccc(CNc2ccc(N3CCOCC3)c(C(=O)NCC3CCC3)c2)cc1F | 41 |
| COc1ccc(CNc2ccc(N3CCC(O)CC3)c(C(=O)NCC3CC3)c2)cc1F | 80 |
| COc1ccc(CNc2ccc(N3CCOCC3)c(C(=O)NCC(C)(C)C)c2)cc1F | 59 |
| COc1ccc(CNc2ccc(N3CCOCC3)c(C(=O)NCC(C)(C)O)c2)cc1F | 120 |
| CCOC(=O)c1cc(NCc2ccc3c(c2)OCO3)ccc1N1CCOCC1 | 64 |
| COc1ccc(CNc2ccc(C3CCOCC3)c(C(=O)NCC3CC3)c2)cc1F | 53 |
| COc1ccc(CNc2ccc(N3CCOCC3)c(C(=O)NCC3CCCC3)c2)cc1F | 51 |
| COc1ccc(CNc2ccc(N3CCOCC3)c(C(=O)NC3CC3)c2)cc1F | 94 |
| COc1ccc(CNc2cccc(C(=O)NCC3CC3)c2)cc1F | 56 |
| COc1ccc(CNc2ccc(N3CCOCC3)c(C(=O)N3CCCCC3)c2)cc1F | 66 |

Results, then the molecule that gave them:

| fold change (FC) [%] | Structure (SMILES) |
| --- | --- |
| 101 | COc1ccc(CNc2ccc(N3CCOCC3)c(C(=O)NCC(C)(C)F)c2)cc1F |
| 63 | CCNC(=O)c1cc(NCc2ccc(OC)c(F)c2)ccc1N1CCOCC1 |
| 80 | COc1ccc(CNc2ccc(N3CCOCC3)c(C(=O)NCC3CCCCC3)c2)cc1F |
| 92 | COc1ccc(CNc2ccc(N3CCOCC3)c(C(=O)NCC(C)C)c2)cc1F |
| 104 | COc1ccc(CNc2ccc(N3CCOCC3)c(C(=O)NCC3CC3)c2)cc1F |
| 97 | CCCNC(=O)c1cc(NCc2ccc(OC)c(F)c2)ccc1N1CCOCC1 |
| 52 | CNC(=O)c1cc(NCc2ccc(OC)c(F)c2)ccc1N1CCOCC1 |
| 97 | COc1ccc(CNc2ccc(N3CCOCC3)c(C(=O)NCC3(O)CC3)c2)cc1F |

The molecules below were run on Rattus norvegicus (assay: Protection against middle cerebral artery occlusion-induced Sprague-Dawley rat model of ischemic stroke-like event assessed as reduction in brain infarct size at 64 ug, icv pretreated for 5 mins followed by MCAO surgery for 2 hrs and subsequent reperfusion for 24 hrs by TCC staining based assay relative to control). Settings: dose 64 µg; time 26.0833 hrs; 26.08 h.
Type: functional
Design: scale not given: the % may be the effect or the level left

| Structure (SMILES) | Activity [%] |
| --- | --- |
| COc1ccc(CNc2ccc(N3CCOCC3)c(C(=O)NCC3CC3)c2)cc1F | 70 |

These molecules were tested on Rattus norvegicus (assay: Protection against middle cerebral artery occlusion-induced Sprague-Dawley rat model of ischemic stroke-like event assessed as reduction in brain infarct size at 50 ug, icv pretreated for 5 mins followed by MCAO surgery for 2 hrs and subsequent reperfusion for 24 hrs by TCC staining based assay). Settings: dose 50.0 µg, time 26.08333 hrs.
Type: functional, organism-based

| Structure (SMILES) | Activity |
| --- | --- |
| O=C(NCc1ccc2c(c1)OCO2)c1c(Cl)cccc1Cl | Active |

What follows are molecules tested against T2, Aldehyde dehydrogenase, mitochondrial (Homo sapiens, UniProt P05091) (assay: Allosteric activation of recombinant human full-length ALDH2 (18 to 517 residues) expressed in Escherichia coli using acetaldehyde as substrate measured after 3 hrs in presence of NAD+ by […]). Settings: not given.
T2 sequence (P05091 whole entry): T1 sequence (whole entry)
Outline: as §1

| EC50 [µM] | Structure (SMILES) |
| --- | --- |
| 4.3 | O=C(NCc1ccc2c(c1)OCO2)c1c(Cl)cccc1Cl |
| 17.9 | COc1ccc(CNc2ccc(N3CCOCC3)c(C(=O)NCC3CC3)c2)cc1F |
